# NPY Y2 blocker: NPY-Y2 (human) receptor antagonism; P49146; NPY-Y2 expressing cells, antagonist mode; inhibition, % at 2.7 µM; actives 0.99% (n = 140,000); AID 793; in the data active = inhibition above about 17%;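 note: 0% = vehicle with agonist challenge and 100% = reference antagonist with challenge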
# NPY2 pot ag: potentiates or activates human NPY-Y2 receptor; P49146; cells expressing NPY-Y2, potentiator/agonist read-out; activation, % at 3.6 µM; actives 0.45% (n = 220,000); in the data active = activation above about 27%;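 note: cells stimulated with NPY near EC25 plus isoproterenol at EC100; 0% = vehicle plus submaximal agonist and 100% = vehicle plus saturating agonist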
# NPY Y1 blocker: NPY-Y1 (human) receptor antagonism; P25929; HEK293-CNG Y1 cells, membrane potential fluorescence; NPY at EC95, then isoproterenol; inhibition, % at 3.6 µM; actives 1% (n = 200,000);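 active = inhibition above the campaign mean inhibition of all tested compounds plus 3 SD, cut at about 20% in these data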;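 note: 0% = DMSO wells given NPY plus isoproterenol and 100% = isoproterenol alone without NPY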
# Target sequence (P25929 whole entry, looked up): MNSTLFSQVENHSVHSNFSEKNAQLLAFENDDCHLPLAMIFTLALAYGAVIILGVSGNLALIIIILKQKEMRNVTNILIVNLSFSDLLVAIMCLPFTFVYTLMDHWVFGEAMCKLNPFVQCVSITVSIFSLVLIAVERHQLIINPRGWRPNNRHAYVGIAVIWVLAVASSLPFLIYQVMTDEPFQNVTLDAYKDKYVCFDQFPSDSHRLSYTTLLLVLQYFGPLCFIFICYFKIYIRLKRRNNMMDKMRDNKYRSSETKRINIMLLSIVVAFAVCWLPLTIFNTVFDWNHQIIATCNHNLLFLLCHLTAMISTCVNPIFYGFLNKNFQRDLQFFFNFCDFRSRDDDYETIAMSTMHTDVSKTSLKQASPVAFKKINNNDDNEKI
#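 Material: Y1- and CNG-channel-expressing HEK293 cells / Probe or stimulus: NPY 25 nM then isoproterenol 1 µM plus Ro 20-1724 25 µM / Doses: 3.6 µM single dose, DMSO 0.4% / Schedule: compound incubation 1 h at room temperature, readout 45 min post-stimulation / Signal: membrane potential fluorescence / Benchmarks: isoproterenol-only wells as full block versus NPY-plus-isoproterenol wells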
# EP2 antag: EP2 receptor (human) inhibition; P43116; actives 0.52% (n = 260,000); C6 glioma cells expressing human EP2, cAMP TR-FRET; cells stimulated with saturating PGE2; inhibition, % at 25 µM;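 active = percent inhibition above 40 after rounding to a whole number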;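 note: rat C6 glioma host cells with rolipram phosphodiesterase inhibitor present; the protocol text gives 20 µM as final concentration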
# EP2 modulator: EP2 receptor (human) modulation | actives 0.83% (n = 260,000) | induction, % at 25 µM | EP2-expressing cells, cAMP HTRF FRET, PGE2 co-stimulation;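 active = compounds whose cAMP rise, as percent of the full-agonist control response, exceeds 60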;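 note: rat C6 glioma line stably carrying human EP2 under a CMV promoter; the protocol text gives 20 µM as final concentration; 100% = response of wells given 1 µM PGE2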
# NPY-Y1 PAM-ag: potentiators or agonists of human neuropeptide Y receptor Y1 | P25929 | NPY-Y1 expressing cells, potentiator/agonist activation | activation, % at 3.6 µM | actives 0.37% (n = 220,000) | AID 1304; in the data active = activation above about 33%, passing the limit was not always enough;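 note: cells stimulated with NPY at EC10 then isoproterenol at EC100; 0% = low agonist plus stimulus and 100% = saturating agonist plus stimulus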
# NPY-Y1 antag ct: antagonizes human NPY-Y1, counter-screen to NPY-Y2 antagonists; shares compounds with NPY Y2 blocker; cell-based NPY-Y1 antagonism counterscreen; inhibition, % at 3.6 µM; actives 19% (n = 710); in the data active = inhibition above about 20%;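 note: cells challenged with NPY then isoproterenol with cAMP sensed through a CNG channel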
# NPY2 antag conf: confirmation of human neuropeptide Y receptor Y2 antagonists. shares compounds with NPY Y2 blocker. AID 1257. inhibition, % at 2.8 µM. actives 32% (n = 710). HEK293 NPY-Y2 CNG channel, membrane potential fluorescence;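 active = mean inhibition of triplicate wells above the hit cutoff set in the primary screen, cut at about 17% in these data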;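 note: 0% = DMSO with NPY challenge and 100% = BIIE0246 high control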
# * = called active by the depositor; . = not tested or not shown. This is a sample that favours compounds with a hit; in the whole collection about 2.8% have one here.
SMILES,NPY Y2 blocker,NPY2 pot ag,NPY Y1 blocker,EP2 antag,EP2 modulator,NPY-Y1 PAM-ag,NPY-Y1 antag ct,NPY2 antag conf
Cc1ccc(N(C)S(=O)(=O)c2cccc(C(=O)Nc3nc4ccccc4[nH]3)c2)cc1,23*,-17,10,13,-57,-2,42*,20*
Cc1cc(Oc2ccc(-c3ccccc3)cc2)n2ncnc2n1,20*,-5,4,2,-4,-1,0,3
O=C1C=CC(=O)c2c(O)c(Cl)c(Cl)c(O)c21,.,.,.,129*,-20,.,.,.
O=C(CN1CCC(c2ccncc2)CC1)N1CCN(c2ccccc2F)CC1,.,.,.,.,-21,.,.,.
O=C1OCCN1C(=O)[C@H]1[C@H](c2ccc(F)cc2)C(c2ccc(F)cc2)=NN1c1ccccc1,-2,21,-3,4,37,16,.,.
COc1ccc(OCC(O)CN2CCN(c3ccc(Cl)cc3)CC2)cc1 (centres undefined),.,-7,.,3,-5,16,.,.
O=C(NNc1cccc(Cl)n1)c1ccc(Cl)cc1Cl,-1,-3,4,1,-16,12,.,.
Cc1csc(NC(=O)Nc2ccccc2)n1,.,.,.,11,-149,.,.,.
CCCC[C@@H]1C[C@H]1[C@@H](NC(=O)c1cccs1)c1ccc(Cl)cc1,18*,1,2,9,-30,-46,13,17
CCc1nc2ccccc2c(C(=O)OCc2nnc(-c3ccccc3)o2)c1C,18*,-20,13,.,36,-57,26*,25*
COc1ccc(C=C2C(=O)N(C)C(=O)N(C)C2=O)cc1I,.,.,.,13,-8,.,.,.
CCN(CC)c1ccc(CN2CCc3c(nc(N4CCCCC4)[nH]c3=O)C2)c(O)c1,.,.,.,.,9,.,.,.
Cc1ccccc1NC(=O)c1cccc2nc3ccccc3nc12,19*,6,-6,.,38,20,-2,-4
CCOc1ccc(-n2c(SCc3nc(-c4cccs4)no3)nnc2-c2ccncc2)cc1,18*,-2,18,5,11,-52,17,14
Cc1cccc(-c2noc(CN(C(=O)C(c3ccccc3)c3ccccc3)C(C)C)n2)c1,17*,-14,18,4,9,1,8,4
c1coc(CNc2nc(N3CCCCC3)nc3ccccc23)c1,26*,-8,19,10,-4,-23,18,15
CCOc1ccccc1C1C(C#N)=C(N)Oc2cc(N)ccc21 (centres undefined),2,49*,-4,11,-5,113*,.,.
Brc1ccc(-c2csc(-c3c[nH]c4ccccc34)n2)cc1,-3,11,-5,15,-5,5,.,.
O=[N+]([O-])c1cccc(C(=Nc2ccccc2Cl)NO)c1,4,0,4,9,-3,-11,.,.
O=C(c1cc2sccc2n1Cc1ccccc1)N1CCc2ccccc21,20*,-25,17,8,64*,0,10,12
CCCC(=O)N1CCCC(c2nc3c(nnn3Cc3cccc(Cl)c3)c(=O)[nH]2)C1 (centres undefined),.,.,.,5,17,.,.,.
O=C(NNS(=O)(=O)c1ccc(Cl)cc1)c1c(O)c2ccccc2[nH]c1=O,.,.,.,5,-37,.,.,.
COc1cccc(CC(=O)N2CCCC(c3c(S(C)(=O)=O)cnc4ncnn34)C2)c1 (centres undefined),.,.,.,.,-15,.,.,.
Cc1ccc(N(CC(=O)NCc2ccccc2Cl)S(=O)(=O)c2cccs2)cc1,22*,1,14,4,26,-7,4,8
CCCOc1ccc(C2(C(=O)O)CCCC2)cc1,44*,-2,7,5,25,1,8,6
SMILES,NPY Y2 blocker,NPY2 pot ag,NPY Y1 blocker,EP2 antag,EP2 modulator,NPY-Y1 PAM-ag,NPY-Y1 antag ct,NPY2 antag conf
O=C(Cn1c(N2CCN(c3ccccc3)CC2)nc2ccccc21)c1ccccc1,18*,2,-4,.,15,4,-4,-5
Cc1ccccc1-n1c(SCC#N)nc2ccccc2c1=O,.,.,.,7,23,.,.,.
COc1ccc(C2Nc3ccccc3C(=O)N2Cc2ccco2)cc1COc1ccccc1F (centres undefined),25*,-13,19,15,12,-12,6,11
CCc1nc2sc3c(c2c2nnc(SCC(=O)NCc4ccc5c(c4)OCO5)n12)CCC(C)C3 (centres undefined),.,.,.,14,80*,.,.,.
Nc1ccc(N(S(=O)(=O)c2ccccc2)S(=O)(=O)c2ccccc2)c(Cl)c1,.,.,.,44*,-15,.,.,.
Cc1ccc2[nH]c(=O)c(CN(Cc3ccco3)Cc3nnnn3CCc3ccccc3)cc2c1,.,.,.,14,48,.,.,.
O=[N+]([O-])c1ccc(-c2csc3[n+]2CCS3)cc1,23*,-11,20,17,13,-10,5,4
CC(=O)Nc1ccccc1-c1nc2ccccc2nc1OCC(=O)c1ccc(Br)cc1,1,-3,9,5,16,8,.,.
COc1ccc(C(=O)Nc2nc3ccccc3s2)cc1OC,.,6,6,35,-79,12,.,.
CCNc1cc(Cl)nc(SC)n1,25*,4,7,.,26,7,-1,1
O=C(CNCC1CCCO1)NCC1CCCO1 (centres undefined),.,.,.,8,1,.,.,.
COc1ccccc1NC(=O)c1ccc(COc2ccc3c(c2)CCC3)cc1,22*,3,4,5,22,-8,4,16
CCn1c(SCC(=O)Nc2cc(Cl)ccc2C)nnc1-c1ccco1,.,.,.,7,-6,.,.,.
COc1cccc(-n2c(=O)[nH]c3c(C(N)=O)nc(-c4ccco4)nc32)c1,.,.,.,.,-13,.,.,.
CCN1C(=O)C(Cc2nc3ccccc3c(=O)n2-c2ccccc2)c2ccccc21 (centres undefined),23*,-7,11,6,5,-19,5,9
Nc1nc2sc3c(c2c(=O)s1)CCCC3,1,17,5,6,-9,6,.,.
Cc1cc(C)nc(NC(=O)c2ccc(Cl)c([N+](=O)[O-])c2)n1,.,9,.,16,6,7,.,.
CCCCCC(=O)NC(=S)Nc1ccc(Br)cc1C,20*,-1,1,6,20,13,10,19*

# Compound activity from PubChem.
